Results: ChEMBL document CHEMBL1139436, “Quantitative structure-activity relationship of sesquiterpene lactones as inhibitors of the transcription factor NF-kappaB” (J Med Chem, 2004)

Key:
[1] = biological target: T1, Nuclear factor NF-kappa-B complex (Homo sapiens) (UniProt Q00653+P19838+Q04206); test: (§1) Concentration required for complete inhibition of Nuclear factor kappa B DNA binding; format: protein-complex assay
How it was run: (§2)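 Jurkat T cells (RPMI 1640, 10% FCS, penicillin/streptomycin) pretreated 1 h with sesquiterpene lactone, first at 10, 20, 50, 100 μM, then 1–5 μM or 200–300 μM as needed. Stimulated 1 h with 200 U/mL TNF-α. Total extracts (Totex high-salt buffer) analysed by EMSA with ³²P-labeled NF-κB oligonucleotide, 25 min at room temperature. IC100 is the lowest tested level fully blocking binding; intermediate values assigned the higher level. Each experiment reproduced at least once.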

[2] = biological target: T1, Nuclear factor NF-kappa-B complex (Homo sapiens); test: as §1; format: protein-complex assay; parameters: unit not given here; how it was run: as §2

T1 sequence (P19838 whole entry, looked up): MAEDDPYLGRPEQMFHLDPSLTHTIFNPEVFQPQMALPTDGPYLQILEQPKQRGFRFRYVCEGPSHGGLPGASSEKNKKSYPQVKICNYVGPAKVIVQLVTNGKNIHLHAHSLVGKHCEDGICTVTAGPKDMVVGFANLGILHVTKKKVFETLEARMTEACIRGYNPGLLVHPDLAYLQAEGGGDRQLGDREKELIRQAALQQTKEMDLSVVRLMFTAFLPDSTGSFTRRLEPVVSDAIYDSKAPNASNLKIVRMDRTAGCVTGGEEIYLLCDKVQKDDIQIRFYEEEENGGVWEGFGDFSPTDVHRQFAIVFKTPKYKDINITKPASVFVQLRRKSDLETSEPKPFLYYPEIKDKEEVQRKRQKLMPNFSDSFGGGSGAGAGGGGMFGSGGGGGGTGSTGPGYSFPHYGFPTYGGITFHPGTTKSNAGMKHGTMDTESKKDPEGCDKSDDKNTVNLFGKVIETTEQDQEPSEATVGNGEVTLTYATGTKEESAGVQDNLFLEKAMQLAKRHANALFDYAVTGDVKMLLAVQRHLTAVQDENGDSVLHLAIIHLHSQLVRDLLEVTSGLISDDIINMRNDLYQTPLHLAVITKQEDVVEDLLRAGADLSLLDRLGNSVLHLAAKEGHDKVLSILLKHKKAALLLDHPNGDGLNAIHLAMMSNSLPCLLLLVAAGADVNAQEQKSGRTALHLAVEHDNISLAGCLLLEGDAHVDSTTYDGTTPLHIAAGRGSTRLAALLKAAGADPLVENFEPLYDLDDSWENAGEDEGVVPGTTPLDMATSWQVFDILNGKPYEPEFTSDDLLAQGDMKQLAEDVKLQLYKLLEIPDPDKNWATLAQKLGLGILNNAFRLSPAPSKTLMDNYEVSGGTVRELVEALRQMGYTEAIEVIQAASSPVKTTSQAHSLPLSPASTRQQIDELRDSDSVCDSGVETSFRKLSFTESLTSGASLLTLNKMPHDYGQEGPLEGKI
T1 sequence (Q00653 whole entry, looked up): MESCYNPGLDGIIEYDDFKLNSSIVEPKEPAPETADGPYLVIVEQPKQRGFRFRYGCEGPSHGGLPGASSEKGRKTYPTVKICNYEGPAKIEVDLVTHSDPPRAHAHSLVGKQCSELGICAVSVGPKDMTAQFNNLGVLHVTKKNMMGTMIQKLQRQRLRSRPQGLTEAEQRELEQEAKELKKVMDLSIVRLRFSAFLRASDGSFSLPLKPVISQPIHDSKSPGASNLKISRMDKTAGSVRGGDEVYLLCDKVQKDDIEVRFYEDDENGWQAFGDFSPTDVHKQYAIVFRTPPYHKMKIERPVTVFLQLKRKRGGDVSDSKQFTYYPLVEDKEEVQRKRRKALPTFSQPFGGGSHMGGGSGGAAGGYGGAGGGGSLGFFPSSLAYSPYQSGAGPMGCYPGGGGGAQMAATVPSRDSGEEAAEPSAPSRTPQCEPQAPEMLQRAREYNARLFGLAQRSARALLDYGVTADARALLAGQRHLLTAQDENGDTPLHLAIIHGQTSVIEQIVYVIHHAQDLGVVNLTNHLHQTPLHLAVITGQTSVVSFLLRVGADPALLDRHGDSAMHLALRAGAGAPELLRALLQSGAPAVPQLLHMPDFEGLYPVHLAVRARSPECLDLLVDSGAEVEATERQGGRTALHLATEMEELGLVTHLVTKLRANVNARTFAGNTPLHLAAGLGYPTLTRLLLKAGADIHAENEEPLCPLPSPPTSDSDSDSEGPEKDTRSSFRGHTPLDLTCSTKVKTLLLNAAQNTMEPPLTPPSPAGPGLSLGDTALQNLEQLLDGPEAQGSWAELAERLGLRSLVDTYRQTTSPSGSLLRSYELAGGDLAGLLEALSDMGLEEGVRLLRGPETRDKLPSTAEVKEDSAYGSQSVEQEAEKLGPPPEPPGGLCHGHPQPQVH
T1 sequence (Q04206 whole entry, looked up): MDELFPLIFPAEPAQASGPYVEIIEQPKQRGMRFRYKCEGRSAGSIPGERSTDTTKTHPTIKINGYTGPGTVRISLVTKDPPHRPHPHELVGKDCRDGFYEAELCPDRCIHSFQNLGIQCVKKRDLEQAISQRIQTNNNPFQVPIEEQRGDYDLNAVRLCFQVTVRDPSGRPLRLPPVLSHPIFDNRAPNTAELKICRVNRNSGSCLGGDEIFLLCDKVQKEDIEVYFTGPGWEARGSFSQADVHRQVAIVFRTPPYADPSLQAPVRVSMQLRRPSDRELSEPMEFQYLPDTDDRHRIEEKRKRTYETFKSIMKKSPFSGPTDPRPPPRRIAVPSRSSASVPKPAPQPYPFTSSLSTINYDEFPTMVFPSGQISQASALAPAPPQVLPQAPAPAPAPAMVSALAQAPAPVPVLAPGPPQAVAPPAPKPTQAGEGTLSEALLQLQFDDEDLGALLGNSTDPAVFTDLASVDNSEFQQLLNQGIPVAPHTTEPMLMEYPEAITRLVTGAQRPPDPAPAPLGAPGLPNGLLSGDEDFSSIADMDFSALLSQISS

Structure (SMILES)	IC100 [1] [µM]	pIC100 [2]
C=C1C(=O)O[C@@H]2[C@H]3C(C)=CC(=O)C3=C(C)C[C@@H](OC(=O)[C@]3(C)O[C@@H]3C)[C@@H]12	20	-1.3
C=C1C(=O)O[C@@H]2C3=C(C(=O)C[C@@H]3C)[C@@H](C)CC[C@@H]12	20	-1.3
C=C(C)C(=O)O[C@@H]1/C=C(/C=O)CCCC(=C)[C@H](O)[C@H]2OC(=O)C(=C)[C@@H]21	5	-0.69
C=C(C)C(=O)O[C@@H]1C[C@]2(C)CC[C@@](O)(O2)/C(C)=C\[C@H]2OC(=O)C(=C)[C@@H]21	50	-1
C=C(C)C(=O)O[C@H]1/C(C=O)=C\CC/C(C)=C\[C@H]2OC(=O)C(=C)[C@@H]2[C@@H]1O	5	-0.69
C=C(C)C(=O)O[C@@H]1C[C@]2(C)CC[C@@](O)(O2)[C@@H](C)C[C@H]2OC(=O)C(=C)[C@H]12	200	-2.3
C=C1C(=O)O[C@H]2[C@H]1CCC(C)=C1C(=O)[C@H]3O[C@@]3(C)[C@@H]12	5	-0.69
C=C1C(=O)O[C@H]2C/C(CO)=C\CC/C(COC(=O)C3(C)CO3)=C\C[C@H]12 (some centres undefined)	50	-1.69
C=C(CO)C(=O)OC/C1=C/C[C@@H]2C(=C)C(=O)O[C@H]2C/C(CO)=C\CC1	20	-1.3
C=C(C)C(=O)O[C@H]1/C(C=O)=C\CC/C(COC(C)=O)=C\[C@H]2OC(=O)C(=C)[C@@H]2[C@@H]1O	5	-0.69
C=C1C(=O)O[C@H]2[C@H]1[C@@H](OC(=O)/C(C)=C/C)C/C(C)=C/C(=O)/C=C(/C)[C@@H]2O	10	-1
C=C1C(=O)O[C@@H]2/C=C(/COC(=O)C(C)C)CC/C=C(/CO)C(=O)C[C@@H]12	12.5	-1.09
C=C(C)C(=O)O[C@H]1[C@H]2C(=C)C(=O)O[C@@H]2[C@H]2O[C@]2(C)CC/C=C(/C=O)[C@@H]1O	10	-1
C=C1C(=O)O[C@@H]2/C=C(/COC(=O)C(C)C)CC/C=C(/CO)[C@H](O)C[C@@H]12	100	-2
C=C1C(=O)O[C@H]2C/C(CO)=C\CC/C(COC(=O)C(C)CC)=C\C[C@H]12 (some centres undefined)	50	-1.69
C=C(C)C(=O)O[C@H]1C[C@@]2(C)OC(=CC2=O)/C(CO)=C\[C@H]2OC(=O)C(=C)[C@H]12	20	-1.3
C=C(C)C(=O)O[C@H]1[C@H]2C(=C)C(=O)O[C@@H]2[C@@H](O)C(=C)CC/C=C(/C=O)[C@@H]1OC(C)=O	10	-1
C=C1C(=O)O[C@@H]2/C=C(/CO)C3=CC(=O)[C@@](C)(C[C@@H](OC(=O)/C(C)=C/C)[C@@H]12)O3	5	-0.69
C=C(C)C(=O)O[C@H]1C[C@@]2(C)OC(=CC2=O)C(=C)[C@@H](Cl)[C@H]2OC(=O)C(=C)[C@@H]21	5	-0.69
C=C1C(=O)O[C@@H]2/C=C(/C)C3=CC(=O)[C@@](C)(C[C@@H](OC(=O)/C(C)=C/C)[C@@H]12)O3	5	-0.69
C=C1C(=O)O[C@H]2C/C(CO)=C\CC/C(COC(=O)C(C)C(C)O)=C\C[C@H]12 (some centres undefined)	50	-1.69
C=C1C(=O)O[C@H]2[C@H]1[C@H](OC(=O)C(C)C)[C@@H](OC(C)=O)/C(C=O)=C\CCC1(CO1)[C@@H]2O (some centres undefined)	5	-0.69
C=C1C(=O)O[C@@H]2/C=C(/CO)C3=CC(=O)[C@@](C)(C[C@H](OC(=O)/C(C)=C/C)[C@@H]12)O3	5	-0.69
CC[C@@H](C)[C@@]1(O)O[C@H]2C[C@@]3(C)OC(=CC3=O)/C(COC(C)=O)=C\[C@H]3OC(=O)[C@@]1(C)C23 (some centres undefined)	5	-0.69

Structure (SMILES)	IC100 [1] [µM]	pIC100 [2]
C=C1C(=O)C[C@H]2C(=C)C(=O)O[C@@H]2/C=C(/COC(=O)C(C)C)CC[C@H]1OC	25	-1.39
C=C1C(=O)O[C@H]2C[C@H](C)C3=C(C[C@H]12)[C@@H](C)CC3=O	20	-1.3
C=C1C(=O)O[C@H]2C/C(CO)=C\CC/C(COC(=O)C(C)CO)=C\C[C@H]12 (some centres undefined)	100	-2
C=C1C(=O)O[C@@H]2[C@H]3C(C)=CC[C@H]3[C@](C)(O)C[C@H](OC(C)=O)[C@@H]12	20	-1.3
C=C1C(=O)C[C@H]2C(=C)C(=O)O[C@@H]2/C=C(/COC(=O)C(C)C)CC[C@@H]1OC	25	-1.09
C=C1C(=O)O[C@@H]2/C=C(/COC(=O)CC(C)C)CC/C=C(/CO)C(=O)C[C@@H]12 (stereo in doubt; 3)	12.5	-1.09
C=C(C)C(=O)O[C@@H]1C[C@](C)(O)[C@@H]2C(=O)C=C(C)[C@@H]2[C@H]2OC(=O)C(=C)[C@@H]21	50	-1.69
C=C(C)C(=O)O[C@H]1[C@H]2C(=C)C(=O)O[C@@H]2/C=C(/C)CC/C=C(/C=O)[C@@H]1O	10	-1
C=C1C(=O)O[C@H]2C[C@H](C)C3=CC(=O)[C@H](C)C3C[C@H]12 (some centres undefined)	20	-1.3
C=C1C[C@@H]2OC(=O)C(=C)[C@H]2[C@H](O)/C=C(\C)CCC1=O	50	-1.69
C=C(C)C(=O)O[C@H]1C/C(C)=C/C(=O)/C=C(/C)[C@H](O)[C@H]2OC(=O)C(=C)[C@@H]21	10	-1
C=C1C(=O)O[C@@H]2/C=C(/COC(=O)CC(C)C)C[C@H](OC(C)=O)/C=C(/CO)C(=O)C[C@@H]12	12.5	-1.09
C=C(C)C(=O)O[C@@H]1CC(C)=C2C(=O)C=C(C)[C@@H]2[C@H]2OC(=O)C(=C)[C@@H]21	10	-1
C=C1C(=O)O[C@H]2C/C(CO)=C\CC/C(COC(=O)C(C)(C)O)=C\C[C@H]12	50	-1.69
C=C1C(=O)OC2/C=C(/C)CC/C=C(/C)[C@@H](OC(C)=O)C[C@@H]12 (some centres undefined)	200	-2.3
C=C1C(=O)C[C@H]2C(=C)C(=O)O[C@@H]2/C=C(/COC(=O)CC(C)C)CC[C@H]1OC	12.5	-1.09
C=C1C(=O)O[C@@H]2/C=C(/COC(=O)CC(C)C)CC/C=C(/CO)C(=O)C[C@@H]12 (stereo in doubt; 5)	12.5	-1.09
C=C(C)C(=O)O[C@H]1C/C(C)=C\[C@@]2(OC)C=C(C)[C@H](O2)[C@H]2OC(=O)C(=C)[C@@H]21	10	-1
C=C(C)C(=O)OC/C1=C/C[C@@H]2C(=C)C(=O)O[C@H]2C/C(CO)=C\CC1	50	-1.3
C=C(C)C(=O)O[C@@H]1/C=C(/C=O)CCC[C@@]2(CO2)[C@H](O)[C@H]2OC(=O)C(=C)[C@@H]21	5	-0.69
C=C1C(=O)O[C@@H]2[C@H]3C(C)=C(Cl)C(=O)C3=C(C)CC[C@@H]12	20	-1.3
C=C(CO)C(=O)OC/C1=C/C[C@@H]2C(=C)C(=O)O[C@H]2C/C(COC(C)=O)=C\CC1	50	-1.69
C=C(C)C(=O)O[C@H]1[C@H]2C(=C)C(=O)O[C@@H]2/C=C(/COC(C)=O)CC/C=C(/C=O)[C@@H]1O	5	-0.69
